The values below come from publication PMC4437839 (Chemical research in toxicology, 2015).

One data set deals with NAT2. To be noted: cited from earlier work.
Another data set addresses albumin in human plasma (Homo sapiens, UniProt P02768). As to conditions: for level of LQQC*[SOPhIP]PF formed, comparison between the three metabolites: albumin in human plasma or commercial human albumin, p=0.231, one-way ANOVA; for LQQC*[SO2PhIP]PFEDHVK levels, N-acetoxy-PhIP versus HONH-PhIP: human plasma, p>0.05, t-test.
Another data set has as its system NAT1. As to conditions: cited from earlier work.
For the next data set, the system named is SULT1A1. As to conditions: cited from earlier work.
A further data set has as its system 2′-Deoxyguanosine (dG). As to the kind of experiment: Trapping reactive N-oxidized electrophiles of PhIP with dG. To be noted: 42 nmol, dG 1 mg/mL, pH 8.0, 37 °C, 1 h; total ion counts at MS3 (Fig. 3).
For a further data set, the system named is Hb. As to conditions: humans, radiolabelled 14C-PhIP; cited from earlier work.
The next data set has as its system albumin. As to conditions: humans; cited from earlier work.
Data set [1] has as its target albumin in human hepatocytes culture (Homo sapiens, UniProt P02768). In words: Albumin PhIP adducts and Cys34SO3H in human hepatocytes. It counts as cell-based. The method, boiled down:
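Primary human hepatocytes (two-step collagenase perfusion) seeded at 3×10^6 viable cells/19.5-cm2 dish in Williams' medium with βME-pre-reduced human albumin (1 g/L) replacing FCS; exposed 24 h to PhIP or 1:1 PhIP:[2H5]-PhIP (50 µM). Medium albumin ethyl acetate-extracted, ethanol-precipitated, kit-isolated, desalted; trypsin/chymotrypsin digested (37 °C, 20 h); C18 SPE; mass-tag data-dependent, then targeted UPLC-ESI/MS2.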

Where [2] appears, read: N-sulfooxy-PhIP modified albumin, unpublished observations.

Each structure is given as a SMILES string. Entries after “also recorded” stand apart in the source; their conditions may differ.

Sequence of albumin in human plasma (P02768 25-609): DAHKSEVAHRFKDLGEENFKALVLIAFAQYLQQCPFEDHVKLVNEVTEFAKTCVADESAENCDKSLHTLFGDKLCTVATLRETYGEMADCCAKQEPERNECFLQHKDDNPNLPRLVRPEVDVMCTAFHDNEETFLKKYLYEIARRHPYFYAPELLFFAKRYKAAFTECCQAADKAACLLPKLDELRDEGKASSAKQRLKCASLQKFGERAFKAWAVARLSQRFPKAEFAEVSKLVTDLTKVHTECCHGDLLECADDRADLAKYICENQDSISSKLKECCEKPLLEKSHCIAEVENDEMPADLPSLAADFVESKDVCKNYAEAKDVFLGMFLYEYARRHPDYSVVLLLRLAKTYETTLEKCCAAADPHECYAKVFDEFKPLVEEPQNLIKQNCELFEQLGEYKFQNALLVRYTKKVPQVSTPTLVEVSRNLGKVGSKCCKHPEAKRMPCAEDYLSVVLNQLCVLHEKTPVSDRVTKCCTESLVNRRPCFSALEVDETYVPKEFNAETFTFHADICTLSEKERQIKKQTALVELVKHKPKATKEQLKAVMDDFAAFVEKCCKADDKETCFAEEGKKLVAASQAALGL
Sequence of albumin in human hepatocytes culture (P02768 25-609): as above

Take `Cn1c(NO)nc2ncc(-c3ccccc3)cc21` [HONH-PhIP, 2-hydroxyamino-1-methyl-6-phenylimidazo[4,5-b]pyridine]: the “bioactivation by NAT2” value in the data set with NAT2 is “poorly bioactivated”. For the same compound, on albumin in human plasma, the “level of LQQC*[SOPhIP]PF formed, comparison between the three metabolites” value (from here on “level of LQQC*[SOPhIP]PF formed”) is given as “no statistically significant difference” and the “LQQC*[SO2PhIP]PFEDHVK levels, N-acetoxy-PhIP versus HONH-PhIP” value is given as “no significant difference”. Besides, the “bioactivation by NAT1” value in the data set on NAT1 is “poorly bioactivated”. The “bioactivation by SULT1A1” value in the data set on SULT1A1 is recorded as “highly effective”. The “relative amount of dG-C8-PhIP formation” value in the data set on 2′-Deoxyguanosine (dG) is on record as “lastly”.
Turning to `CC(=O)ONc1nc2ncc(-c3ccccc3)cc2n1C` [N-acetoxy-PhIP, N-(acetyloxy)-2-amino-1-methyl-6-phenylimidazo[4,5-b]pyridine, reference compound], on albumin in human plasma, the “level of LQQC*[SOPhIP]PF formed” value is “no statistically significant difference” and the “LQQC*[SO2PhIP]PFEDHVK levels, N-acetoxy-PhIP versus HONH-PhIP” value is “no significant difference”. Also, the “relative amount of dG-C8-PhIP formation” value in the data set with 2′-Deoxyguanosine (dG) is recorded as “greatest amount”.
Turning to `Cn1c(NOS(=O)(=O)O)nc2ncc(-c3ccccc3)cc21` [N-sulfooxy-PhIP, N-sulfooxy-2-amino-1-methyl-6-phenylimidazo[4,5-b]pyridine], the “level of W[PhIP] adduct relative to signal of C[SO2PhIP]” value on albumin in human plasma (3-enzyme digest, ion counts (Fig. 7)) is “about half”. In addition, at albumin in human plasma (setting [2]), the “ion counts of H[PhIP], fold lower than counts of W[PhIP]” value is on record as 5 folder and the “ion counts of H[PhIP], fold lower than ion counts of C[SO2PhIP]” value is given as 10 fold. Besides, the “level of LQQC*[SOPhIP]PF formed” value on albumin in human plasma is reported as “no statistically significant difference”. In addition, the “level of Trp[PhIP] relative to N-acetoxy-PhIP or HONH-PhIP treated human plasma” value at albumin in human plasma (pronase E/leucine aminopeptidase/prolidase digest, ion counts (Fig. 7B)) worked out at 3 x. In addition, the “relative amount of dG-C8-PhIP formation” value in the data set on 2′-Deoxyguanosine (dG) is reported as “lower level”.
Consider `Cn1c(N)nc2ncc(-c3ccccc3)cc21` [PhIP, 2-amino-1-methyl-6-phenylimidazo[4,5-b]pyridine], for which the “PhIP binding to Hb” value in the data set on Hb is reported as “very low”. The “binding of PhIP to albumin” value with albumin was “up to several percent of the ingested dose”. For the same compound, the “PhIP and 5-HO-PhIP in the proteolytic digests of albumin” value in data set [1] (PhIP 50 µM, 24 h (Figs. 8A, 8B)) is on record as “detected”. In addition, the “Y*[desaminoPhIP]TK (Tyr411) and LQQC*[desaminoPhIP]PF (Cys34) adducts” value in data set [1] (PhIP 50 µM, tryptic/chymotryptic digest (Fig. 9)) is listed as “both adducts were identified”. The “albumin-PhIP peptide adducts at Cys34 or Trp214” value in data set [1] (PhIP or PhIP:[2H5]-PhIP 50 µM, 24 h, data-dependent and targeted MS2) is on record as “failed to detect; also recorded: below the limit of detection”. Moreover, in data set [1] (albumin isolated from hepatocytes, targeted MS2), the “LQQC*[SO2PhIP]PFEDHVK after m-CPBA oxidation of albumin” value is given as “failed to detect; also recorded: not detected”.
